Measured values from paper PMC2574997 (Journal of medicinal chemistry, 2008).
Where two headings read alike, the source gives them in different places.

Key:
PKCα = PKCα (Mus musculus, UniProt P20444); assay: Competition with [3H]PDBU binding to PKCα; conditions: for Ratio Ki crude/Ki pure: relative to unresolved library E/Z mixture
Method in brief: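 Partially purified mouse PKCα; test compound in DMSO competed with [3H]PDBU. Pure compounds ran 6–7 ligand concentrations; ID50 from sigmoidal fit; Ki = ID50/(1+L/Kd). Crude library mixtures (unresolved E/Z) were tested at a single 1 μM, with Ki calculated from that concentration. The ratio compares crude with pure Ki. Triplicates per concentration; ≥3 independent experiments; mean ± SEM.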

MCF-10A cells = assay: Cellular motility assay; assay type: cell-based, human; conditions: pure compounds, dose response, total area, 20 h
α-secretase = assay: α-Secretase activation, secreted sAPPα by immunoblot densitometry in W4 cells; assay type: cell-based, rat; conditions: crude sample or control, 1 μM
AP-1 = AP-1 luciferase assay; assay type: cell-based, Balb/C; conditions: pure DAG-lactone 100 ng/mL, 18 h, normalized to TPA 10 ng/mL; L2-C11: both E- and Z-isomers
JB6 cells = assay: Anchorage independent transformation in soft agar; assay type: cell-based, Balb/C; conditions: DAG-lactone 100 ng/mL, 14 days, normalized to TPA 10 ng/mL; L2-C11: both E- and Z-isomers
Method in brief: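 JB6 cells (10^4) suspended in 0.33% top agar containing DMSO, TPA (10 ng/mL) or test compound (100 ng/mL), layered over 0.5% bottom agar also containing compound. Anchorage-independent colonies counted after 14 days by automated image analysis; colonies >8 cells scored as transformed. Four independent plates seeded. Mean colony number reported relative to TPA as 100%.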

[1] = system: GFP-tagged PKCα, β, δ and ε; assay: Translocation of GFP-tagged PKC isoforms in CHO cells; assay type: cell-based, Chinese hamster; conditions: living CHO cells, 300 nM, confocal microscopy
Method in brief: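 PKC isoforms were subcloned into a modified pEGFP-N1 plasmid to give GFP-tagged proteins, which were over-expressed in CHO cells. Localization was followed in real time by confocal microscopy before and after ligand treatment, with membrane translocation from cytosol taken as activation.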

LNCaP cells = assay: Apoptosis and radiosensitization in LNCaP cells; assay type: cell-based, human; conditions: 10 and 20 μM, 16 h pretreatment, 24 h post radiation (20 Gy)
Method in brief: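 LNCaP human prostate cancer cells were grown at 37°C, 5% CO2 in RPMI-1640 with 10% FCS, 2 mM L-glutamine, antibiotics and 10 mM HEPES (pH 7.2). FCS was replaced by 0.2% human albumin 24 h before the experiment. Cells were pretreated 16 h with test compound (10 or 20 μM), then irradiated (20 Gy). They were fixed 24 h later and stained with bis-benzimide. Cells with ≥3 apoptotic bodies were scored apoptotic by fluorescence microscopy. Mean of two experiments ± standard deviation.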

[2] = Library 1, pure sample = E-isomer
[3] = Library 1, pure sample = Z-isomer
[4] = Library 2, pure sample = E-isomer

| Compound | Ratio Ki crude/Ki pure (PKCα; [2]) | Ratio Ki crude/Ki pure (PKCα; [4]) | also measured |
| --- | --- | --- | --- |
| CC(C)C(=O)OCC1(CO)C/C(=C/c2ccccc2C(F)(F)F)C(=O)O1 (centres unmarked) [L2-A1, (Z)-(2-(Hydroxymethyl)-5-oxo-4-{[2-(trifluoromethyl)phenyl]-methylene}-2-2,3-dihydrofuryl)methyl 2-methylpropanoate] | – | – | Ratio Ki crude/Ki pure (PKCα; Library 2, pure sample = Z-isomer): 0.51 |
| COc1ccc(/C=C2\CC(CO)(COC(=O)c3ccc(N(C)C)cc3)OC2=O)cc1 (centres unmarked) [L1-F5, (E)-{2-(Hydroxymethyl)-4-[(4-methoxyphenyl)methylene]-5-oxo-1-2,3-dihydrofuryl}methyl 4-(dimethylamino)benzoate] | 7.5 | – | – |
| CCCCCC/C=C1/CC(CO)(COC(=O)c2c(C(C)C)cc(C(C)C)cc2C(C)C)OC1=O (centres unmarked) [L1-A12, (Z)-[4-Heptylidene-2-(hydroxymethyl)-5-oxo-2-2,3-dihydrofuryl]methyl 2,4,6-tris(methylethyl)benzoate] | – | – | Ratio Ki crude/Ki pure (PKCα; [3]): 50.4 |
| O=C1OC(CO)(COC(=O)c2ccc([N+](=O)[O-])cc2)C/C1=C\c1ccc([N+](=O)[O-])cc1 (centres unmarked) [L1-H8, (E)-{2-(Hydroxymethyl)-4-[(4-nitrophenyl)methylene]-5-oxo-2-2,3-dihydrofuryl}methyl 4-nitrobenzoate] | 5.2 | – | – |
| CN(C)c1ccc(/C=C2\CC(CO)(COC(=O)c3ccc([N+](=O)[O-])cc3)OC2=O)cc1 (centres unmarked) [L1-E8, (E)-(4-{[4-(Dimethylamino)phenyl]methylene}-2-(hydroxymethyl)-5-oxo-2-2,3-dihydrofuryl)methyl 4-nitrobenzoate] | 5.8 | – | – |
| COc1ccc(/C=C2\CC(CO)(COC(=O)c3c(C(C)C)cc(C(C)C)cc3C(C)C)OC2=O)cc1 (centres unmarked) [L1-F12, (E)-{2-(Hydroxymethyl)-4-[(4-methoxyphenyl)methylene]-5-oxo-2-2,3-dihydrofuryl}methyl 2,4,6-tris(methylethyl)benzoate] | 24.6 | – | – |
| CCC(C(=O)OCC1(CO)C/C(=C\c2ccc(-c3ccc(C(F)(F)F)cc3)cc2)C(=O)O1)c1ccccc1 (centres unmarked) [L2-D6, (E)-[2-(Hydroxymethyl)-5-oxo-4-({4-[4-(trifluoromethyl)phenyl]phenyl}methylene)-2-2,3-dihydrofuryl]methyl 2-phenylbutanoate] | – | 5.8 | induction of cell motility (MCF-10A cells): mimics L2-C12 in terms of inducing cell motility |
| COc1ccc(C(=O)OCC2(CO)C/C(=C\c3ccc(N(C)C)cc3)C(=O)O2)cc1 (centres unmarked) [L1-E6, (E)-(4-{[4-(Dimethylamino)phenyl]methylene}-2-(hydroxymethyl)-5-oxo-2-2,3-dihydrofuryl)methyl 4-methoxybenzoate] | 8.7 | – | α-secretase activity (sAPPα) relative to untreated cells (100%) (α-secretase): 177% |
| CC(C)(C)C(=O)OCC1(CO)C/C(=C\c2ccc(F)c(Cl)c2)C(=O)O1 (centres unmarked) [L2-F10, (E)-{4-[(3-Chloro-4-fluorophenyl)methylene]-2-(hydroxymethyl)-5-oxo-2-2,3-dihydrofuryl}methyl 2,2-dimethylpropanoate] | – | 1.8 | – |
| CCCC(CCC)C(=O)OCC1(CO)C/C(=C\c2ccc(F)c(Cl)c2)C(=O)O1 (centres unmarked) [L2-B10, (E)-{4-[(3-Chloro-4-fluorophenyl)methylene]-2-(hydroxymethyl)-5-oxo-2-2,3-dihydrofuryl}methyl 2-propylpentanoate] | – | 3.8 | – |
| CCCCC(CC)C(=O)OCC1(CO)C/C(=C\c2ccc(Cl)cc2)C(=O)O1 (centres unmarked) [L2-C8, (E)-{4-[(4-Chlorophenyl)methylene]-2-(hydroxymethyl)-5-oxo-2-2,3-dihydrofuryl}methyl 2-ethylhexanoate] | – | 4.3 | AP-1 activation (AP-1 dependent luciferase activity) (AP-1): able to induce AP-1 activation; transforming activity (anchorage independent colonies) (JB6 cells): significant transforming activity |
| CCCCC(CC)C(=O)OCC1(CO)C/C(=C\c2ccc(F)c(Br)c2)C(=O)O1 (centres unmarked) [L2-C12, (E)-{4-[(3-Bromo-4-fluorophenyl)methylene]-2-(hydroxymethyl)-5-oxo-2-2,3-dihydrofuryl}methyl 2-ethylhexanoate] | – | 2.9 | translocation of PKC isozymes α, β, δ and ε [1]: translocated very quickly; induction of cell motility (MCF-10A cells): induced cell motility |
| COc1ccc(/C=C2\CC(CO)(COC(=O)c3c(C)cc(C)cc3C)OC2=O)cc1 (centres unmarked) [L1-F11, (E)-{2-(Hydroxymethyl)-4-[(4-methoxyphenyl)methylene]-5-oxo-2-2,3-dihydrofuryl}methyl 2,4,6-trimethylbenzoate] | 32.0 | – | – |
| COc1ccc(C(=O)OCC2(CO)C/C(=C\c3ccc([N+](=O)[O-])cc3)C(=O)O2)cc1 (centres unmarked) [L1-H6, (E)-{2-(Hydroxymethyl)-4-[(4-nitrophenyl)methylene]-5-oxo-2-2,3-dihydrofuryl}methyl 4-methoxybenzoate] | 2.7 | – | – |
| CCCC(CCC)C(=O)OCC1(CO)C/C(=C\c2ccc(F)c(Br)c2)C(=O)O1 (centres unmarked) [L2-B12, (E)-{4-[(3-Bromo-4-fluorophenyl)methylene]-2-(hydroxymethyl)-5-oxo-2-2,3-dihydrofuryl}methyl 2-propylpentanoate] | – | 3.0 | Ki (PKCα): ~2 nM; induction of cell motility (MCF-10A cells): very weak effect on cell motility |
| (E)-{4-[(3-Chloro-4-fluorophenyl)methylene]-2-(hydroxymethyl)-5-oxo-2-2,3-dihydrofuryl}methyl 2-propylpentanoate [L2-B11] | – | 6.3 | Ki (PKCα; read-out: Pure Sample Ki, Library 2 pure compound, E-isomer): 3.38 ± 0.15 nM |
| CCCCC(/C=C1/CC(CO)(COC(=O)c2ccc(N(C)C)cc2)OC1=O)CC (centres unmarked) [L1-B5, (Z)-[4-(2-Ethylhexylidene)-2-(hydroxymethyl)-5-oxo-2-2,3-dihydrofuryl]methyl 4-(dimethylamino)benzoate] | – | – | Ratio Ki crude/Ki pure (PKCα; [3]): 3.4 |
| CCCCC(/C=C1/CC(CO)(COC(=O)c2ccc([N+](=O)[O-])cc2)OC1=O)CC (centres unmarked) [L1-B8, (Z)-[4-(2-Ethylhexylidene)-2-(hydroxymethyl)-5-oxo-2-2,3-dihydrofuryl]methyl 4-nitrobenzoate] | – | – | Ratio Ki crude/Ki pure (PKCα; [3]): 1.4 |
| CN(C)c1ccc(/C=C2\CC(CO)(COC(=O)c3ccc(N(C)C)cc3)OC2=O)cc1 (centres unmarked) [L1-E5, (E)-(4-{[4-(Dimethylamino)phenyl]methylene}-2-(hydroxymethyl)-5-oxo-2-2,3-dihydrofuryl)methyl 4-(dimethylamino)benzoate] | 10.6 | – | – |
| CCCC(CCC)C(=O)OCC1(CO)C/C(=C\c2ccc(F)cc2)C(=O)O1 (centres unmarked) [L2-B7, (E)-{4-[(4-Fluorophenyl)methylene]-2-(hydroxymethyl)-5-oxo-2-2,3-dihydrofuryl}methyl 2-propylpentanoate] | – | 3.0 | AP-1 activation (AP-1 dependent luciferase activity) (AP-1): very strong AP-1 transcription factor activation; transforming activity (anchorage independent colonies) (JB6 cells): minimal transforming properties; induction of apoptosis (LNCaP cells): induction of apoptosis |
| CCCCC(CC)C(=O)OCC1(CO)C/C(=C\c2ccc(N(C)C)cc2)C(=O)O1 (centres unmarked) [L1-E2, (E)-(4-{[4-(Dimethylamino)phenyl]methylene}-2-(hydroxymethyl)-5-oxo-2-2,3-dihydrofuryl)methyl 2-ethylhexanoate] | 7.4 | – | – |
| CCCC(CCC)C(=O)OCC1(CO)C/C(=C\c2ccc(C(F)(F)F)cc2)C(=O)O1 (centres unmarked) [L2-B4, (E)-(2-(Hydroxymethyl)-5-oxo-4-{[4-(trifluoromethyl)phenyl]methylene}-2-2,3-dihydrofuryl)methyl 2-propylpentanoate] | – | 5.6 | AP-1 activation (AP-1 dependent luciferase activity) (AP-1): very strong AP-1 transcription factor activation; transforming activity (anchorage independent colonies) (JB6 cells): minimal transforming properties; induction of apoptosis (LNCaP cells): induction of apoptosis |
| COc1ccc(/C=C2\CC(CO)(COC(=O)c3ccc(OC)cc3)OC2=O)cc1 (centres unmarked) [L1-F6, (E)-{2-(Hydroxymethyl)-4-[(4-methoxyphenyl)methylene]-5-oxo-1-2,3-dihydrofuryl}methyl 4-methoxybenzoate] | 2.6 | – | – |
